How the values were obtained:
[1] = Toxicity in nu/nu Br athymic mouse xenografted with human E2S-stimulated MCF7 cells assessed as whitish deposit at injection site at 30 mg/kg, sc administered 6 days per week for 28 days using MC/EtOH formulation by TLC analysis; details: in vivo
[2] = Toxicity in ovariectomized-induced C57BL/6 mouse model of osteoporosis assessed as effect on body weight at 30 mg/kg, sc administered 6 days per week for 70 days using MC/EtOH formulation measured post last dose; type: organism-based; details: in vivo
How it was run: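 Female C57BL/6 mice, 63-70 days old, ovariectomized under isoflurane (sham-operated controls), randomized by weight into groups of 8. Treated SC in 0.1 mL MC:EtOH (92:8) over 70 days; sham and OVX controls received vehicle alone. Mice weighed at the end of the protocol before necropsy.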

[3] = Plasma concentration in Balb/c mouse at 10 mg/kg, sc administered as single dose using MC/EtOH formulation measured at 1 hr by LC-MS/MS analysis; type: ADME, organism-based
How it was run: (§1)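 Female Balb/c mice, fasted 8 h with free water, given a single dose in 0.1 mL vehicle: EO-33 dissolved in EtOH, then aqueous 0.4% methylcellulose added to a final 8% EtOH. Sacrificed under isoflurane at 1, 3, 7, 12 and 24 h (2–3 mice/group). Cardiac blood collected into K-EDTA and plasma stored at −80 °C. LC-MS/MS on 100 µL plasma. AUC0-24h taken from the five time points.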

[4] = Toxicity in nu/nu Br athymic mouse xenografted with human […] MCF7 cells assessed as effect on body weight at 30 mg/kg, sc administered 6 days per week for […] using MC/EtOH formulation measured 3 hrs post-last dose; type: organism-based; details: in vivo
How it was run: (§2)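 MCF-7 cells (grown in DME-F12 with 5% FBS and 1 nM estradiol) inoculated SC at 4.1 x 10^6 cells in 30% Matrigel into both flanks of bilaterally ovariectomized nude mice, three days after surgery; E2S 50 µg/mouse SC three times weekly. Test agent SC 6 days/week in 0.1 mL MC:EtOH (92:8) for 28 days; vehicle-only controls. Mice weighed and killed 3 h after last dose; livers removed.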

[5] = Plasma concentration in Balb/c mouse at 30 mg/kg, sc administered as single dose using MC/EtOH formulation measured at 1 hr by LC-MS/MS analysis; type: ADME, organism-based
How it was run: as §1

[6] = Hepatotoxicity in ovariectomized-induced C57BL/6 mouse model of osteoporosis assessed as effect on liver weight at 30 mg/kg, sc administered 6 days per week for 70 days using MC/EtOH formulation measured post last dose by necropsy analysis; type: toxicity, organism-based; details: in vivo
[7] = AUC (0 to 24 hrs) in Balb/c mouse at 30 mg/kg, po administered via gavage as single dose using MC/EtOH formulation by LC-MS/MS analysis; type: ADME, organism-based; parameters: time < 24 hr, dose 30 mg/kg, route oral; details: in vivo
How it was run: as §1

[8] = Toxicity in nu/nu Br athymic mouse xenografted with human […]-stimulated MCF7 cells assessed as effect on liver weight at 30 mg/kg, sc administered 6 days per week […] using MC/EtOH formulation measured 3 hrs post-last dose; type: organism-based; details: in vivo
How it was run: as §2

[9] = Plasma concentration in Balb/c mouse at 2 mg/kg, sc administered as single dose using MC/EtOH formulation measured at 1 hr by LC-MS/MS analysis; type: ADME, organism-based
How it was run: as §1

[10] = AUC (0 to 24 hrs) in Balb/c mouse at 30 mg/kg, sc administered as single dose using MC/EtOH formulation by LC-MS/MS analysis; type: ADME, organism-based; parameters: dose 30 mg/kg, time < 24 hr, route subcutaneous; details: in vivo
How it was run: as §1

[11] = system: Mus musculus; experiment: Osteogenic activity in ovariectomized-induced C57BL/6 mouse model of osteoporosis assessed as recovery of tibia weight at 30 mg/kg, sc administered 6 days per week for 70 days using MC/EtOH formulation relative to control; type: functional
How it was run: (§3)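 Female C57BL/6 mice (63–70 days) ovariectomized under isoflurane; sham controls kept. 8/group, dosed SC in 0.1 mL MC:EtOH (92:8) for 70 days. Tibias excised and weighed (mg/g body weight). Calcium measured by ICP-MS after calcination at 600 °C for 6 h and HNO3 microwave digestion; expressed as mg/g tibia.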

[12] = system: Mus musculus; experiment: Ex vivo inhibition of STS in ovariectomized Balb/c mouse liver homogenates assessed as reduction in transformation of [3H]-E1S into [3H]-E1 at 15 mg/kg, sc administered twice daily starting from day 2 to day 10 using MC/EtOH formulation and E1S addition on day 5 to 10 measured on day 11 by liquid scintillation counting method relative to control; type: functional
How it was run: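 Livers collected on day 11 from the OVX Balb/c uterotrophic protocol and homogenized in cold pH 7.4 phosphate buffer with protease inhibitors. 2000 g supernatant, 100 or 500 µg protein, incubated with [3H]-E1S/E1S (final 1 µM) in PBS for 2 h at 37 °C. Xylene extraction, then scintillation counting of both phases. Result given as % E1 formed. Triplicate.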

[13] = Plasma concentration in Balb/c mouse at 30 mg/kg, sc administered as single dose using PG/DMSO formulation measured after 7 hrs by LC-MS/MS analysis; type: ADME, organism-based
How it was run: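 Female Balb/c mice, fasted 8 h, given a single dose in 0.1 mL of PG or sunflower oil holding a final 8% DMSO. Sacrificed under isoflurane at 7 h (2–3 mice/group). Cardiac blood collected into K-EDTA and plasma analysed by LC-MS/MS.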

[14] = AUC (0 to 24 hrs) in Balb/c mouse at 2 mg/kg, sc administered as single dose using MC/EtOH formulation by LC-MS/MS analysis; type: ADME, organism-based; parameters: dose 2 mg/kg, time < 24 hr, route subcutaneous; details: in vivo
How it was run: as §1

[15] = Plasma concentration in Balb/c mouse at 10 mg/kg, sc administered as single dose using MC/EtOH formulation measured after 7 hrs by LC-MS/MS analysis; type: ADME, organism-based
How it was run: as §1

[16] = system: Mus musculus; experiment: Estrogenic activity in ovariectomized Balb/c mouse assessed as stimulation of uterine weight at 30 mg/kg, sc administered once daily from day 2 to 10 using MC/EtOH formulation measured on day 11; type: organism-based; details: in vivo
How it was run: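 Female Balb/c mice (15–20 g) ovariectomized under isoflurane, 5/group. Inhibitor given SC in 0.1 mL MC:EtOH (92:8) on days 2–10. E1S (2 µg/mouse, BID) or E1 (0.06 µg/mouse, ID) given SC on days 5–10. Vehicle controls included. Uterus dissected and weighed on day 11. Means ± SEM.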

[17] = Plasma concentration in Balb/c mouse at 30 mg/kg, po administered via gavage as single dose using MC/EtOH formulation measured after 3 hrs by LC-MS/MS analysis; type: ADME, organism-based
How it was run: as §1

[18] = Toxicity in nu/nu Br athymic mouse xenografted with human […]-stimulated MCF7 cells assessed as effect on kidneys at 30 mg/kg, sc administered 6 days per week […] using MC/EtOH formulation measured 3 hrs post-last dose by necropsy analysis; type: organism-based; details: in vivo
How it was run: as §2

[19] = Plasma concentration in Balb/c mouse at 30 mg/kg, po administered via gavage as single dose using MC/EtOH formulation measured at 1 hr by LC-MS/MS analysis; type: ADME, organism-based
How it was run: as §1

[20] = system: Mus musculus; experiment: Osteogenic activity in ovariectomized-induced C57BL/6 mouse model of osteoporosis assessed as recovery of tibia calcium content at 30 mg/kg, sc administered 6 days per week for 70 days using MC/EtOH formulation by Triple Quad ICP-MS analysis relative to control; type: functional
How it was run: as §3

[21] = system: Mus musculus; experiment: Estrogenic activity in ovariectomized-induced C57BL/6 mouse model of osteoporosis assessed as stimulation of uterus weight at 30 mg/kg, sc administered 6 days per week for 70 days using MC/EtOH formulation measured post last dose by necropsy analysis; type: ADME, organism-based; details: in vivo

concentration at 1 h [3]: 2.6 µg/mL | concentration at 1 h [5]: 2.6 µg/mL | AUC(0-t) at 24 h [7]: 0.878 µg·h/mL | concentration at 1 h [9]: 0.681 µg/mL | AUC(0-t) at 24 h [10]: 13.5 µg·h/mL | concentration at 7 h [13]: 0.381 µg/mL | AUC(0-t) at 24 h [14]: 1.13 µg·h/mL | concentration at 7 h [15]: 0.015 µg/mL | concentration at 3 h [17]: 0.019 µg/mL | concentration at 1 h [19]: 0.308 µg/mL
Structure (SMILES): Cc1ccc(CN(Cc2ccc(C(=O)N3CCc4ccc(OS(N)(=O)=O)cc4C3)cc2)Cc2ccco2)s1
Activity [1]: Toxic | Activity [2]: Non-Toxic | Activity [4]: Non-Toxic | Activity [6]: Non-Toxic | Activity [8]: Non-Toxic | Activity [11]: 100% | inhibition in vivo at 15 mg/kg [12]: 71% | Activity [16]: Non-Toxic | Activity [18]: Non-Toxic | Activity [20]: 71% | Activity [21]: Non-Toxic

Source: ChEMBL document CHEMBL4396876, “Antisulfatase, Osteogenic, and Anticancer Activities of Steroid Sulfatase Inhibitor EO-33 in Mice” (J Med Chem, 2019)
